HSF1 activator – HSF-1 activators, primary screen, NIH3T3-HGL cells, MG132 stress, luminescence, single point; NIH3T3-HGL HSF-1 luciferase reporter, 8 h; 100% = twice DMSO control signal; activation, % at 9 µM; 1.7% of 300,000 active;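 active = mean replicate activation of at least 50% with a set share of replicates each reaching 50%; inconclusive = only one of those two conditions met; inactive = mean below 50% and too few replicates reaching it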;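 also: 0% = median of the neutral control wells and 100% = twice that signal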
AI-2 QS mod – Vibrio harveyi AI-2 quorum sensing modulators, primary screen, JMH597 strain, luminescence/OD600 ratio. Vibrio harveyi JMH597 AI-2 luminescence/OD600 ratio, 9 h; hits give low values; strain lacks LuxN and CqsS sensors; 0 = neutral-control median. activity change, % at 7.5 µM. 0.4% of 300,000 active; in the data active = activity change below about -75%, passing the limit was not always enough; inconclusive = no clear call, values can overlap the other calls;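 also: luminescence divided by OD600 gain over 9 h not by final OD600 alone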
PHOSPHO1 inh – PubChem AID 1565; inhibition, % at 13.3 µM; Phosphoethanolamine/phosphocholine phosphatase (Homo sapiens), Q8TCT1; recombinant PHOSPHO1, absorbance phosphatase assay; 1.1% of 290,000 active; in the data active = inhibition above about 60%
HSF1 inh – HSF1 inhibitors in luciferase reporter cells, primary screen, cell-based, NIH3T3, luminescence; activity change, negative = inhibition, % at 7.5 µM (by protocol); NIH3T3-HGL HSE-luciferase, MG132-induced, luminescence 8 h; hits give low values; AID 2098, 2009; 0.77% of 300,000 active;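 active = more than half of replicate wells show activity change below -50%, luminescence cut by over half; inconclusive = some wells, but at most half, below -50%; inactive = no replicate well below -50%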;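 also: luciferase reports HSF-1 transcriptional activity via heat shock element; 0% = median of DMSO wells and -100% = zero luminescence signal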
ALR inh – inhibitors of human ALR sulfhydryl oxidase, primary screen, biochemical, H2O2 detection, HRP-luminol luminescence, single point | FAD-linked sulfhydryl oxidase ALR (Homo sapiens), P55789 | purified ALR, DTT oxidation | inhibition, % (test concentration not listed) | 3.8% of 290,000 active;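 active = mean replicate inhibition above about 79%, with every replicate also reaching it, limit read from the data; inconclusive = only one of the two criteria met; inactive = mean below limit and not every replicate reaching it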
Target sequence (P55789 whole entry, looked up): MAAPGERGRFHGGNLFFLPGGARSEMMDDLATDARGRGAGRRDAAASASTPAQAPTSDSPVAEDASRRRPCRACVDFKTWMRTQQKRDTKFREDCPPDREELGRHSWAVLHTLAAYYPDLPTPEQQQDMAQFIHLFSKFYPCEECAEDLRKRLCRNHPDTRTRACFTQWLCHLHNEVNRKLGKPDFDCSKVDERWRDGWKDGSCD
HCV core dimer – inhibitors of HCV core protein dimerization, primary screen, biochemical, TR-FRET, high-throughput; TR-FRET GST/Flag-core106 dimerization, 1536-well; inhibition, % at 5 µM; 0.33% of 300,000 active;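 active = inhibition above the mean of all tested compounds plus 3 SD, set per screening campaign, cut at about 45% in these data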
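Test system: GST/Flag-tagged HCV core106 proteins; Medium: KF-containing HEPES buffer, pH 7.45, DTT, CHAPS, BSA; Times: compound-protein-antibody incubation 4 h at 22.5 °C; Detection: TR-FRET 671 and 617 nm emission; Benchmarks: wells lacking GST-core106 and wells with excess unlabelled core106.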
Active calls of the source: *; ? = inconclusive; nt = no result shown. Sampled rows, rich in hits. Any-hit rate of the full collection: about 6.8%.

SMILES	HSF1 activator	AI-2 QS mod	PHOSPHO1 inh	HSF1 inh	ALR inh	HCV core dimer
COc1ccc(N2CCN(C(=O)CCNC(=O)c3ccc(C(C)(C)C)cc3)CC2)cc1	-14	22	-31	3	86*	0
COc1ccc2occ(C(=O)c3cccs3)c2c1	78*	0	-9	36	5	1
COc1cccc(-c2nn(C)c3sc(C(=O)Nc4ccc5c(c4)OCCO5)cc23)c1	55*	20	-36	34	nt	6
COc1ccc(OCc2cc(C(=O)NCC3CCCCO3)no2)c(Cl)c1 (stereo not drawn)	26	14	50	6	-4	-10
N=C1/C(=C\c2ccc(OC(=O)c3ccc(F)cc3)cc2)C(=O)N=C2SC(N3CCOCC3)=NN12	2	22	24	-5	95*	-2
CCn1cc(C(=O)OCC(=O)NCc2ccccc2Cl)c(=O)c2ccc(C)nc21	-2	8	-6	2	9	3
COCCCNC(=O)CSc1c2c(nc3ccc(Cl)cc13)CCCC2	40	20	2	37	99*	1
O=c1[nH]n2c(=O)c3c([nH]c2c1N=Nc1cccc(Cl)c1)CCCC3	-12	9	76*	-2	18	5
O=c1cc(-c2ccccc2)nc(SCc2ccccc2F)[nH]1	-4	15	-22	-10	-1	10
CN(C)c1ccc(CN(C(=O)c2ccco2)C2CCS(=O)(=O)C2)cc1 (stereo not drawn)	-36	5	-17	-16	82*	-1
COc1ccc(S(=O)(=O)N(C)c2ccc(C(=O)Nc3ccccc3C(=O)N3CCOCC3)cc2)cc1OC	-2	19	33	-4	-2	-4
O=C(/C=C/c1ccco1)N(Cc1ccccc1F)C1CCS(=O)(=O)C1 (stereo not drawn)	-11	7	34	-6	27	-5
COc1ccccc1-c1c(C)c(C)nc(N)c1C#N	15	22	9	-2	-9	-5
CCc1n[n+](CC(=O)c2ccccc2)c(N)s1	nt	nt	8	nt	nt	nt
c1ccc2nc3c(cc2c1)CCCCC3	-2	-5	32	1	-7	-2
COc1ccc(NC(=O)/C(=C\c2ccc(F)cc2)NC(=O)c2ccco2)cc1	14	nt	36	-2	4	6
Cc1ccc(C(=O)NCc2nnc(SCC(=O)NC(C)c3ccccc3)n2C)cc1 (stereo not drawn)	3	19	27	1	-1	-3
CCOC(=O)c1csc(NC(=O)C2=COCCO2)n1	22	14	71*	15	-2	4
O=C(NCC1CCCO1)c1nn2c(C(F)(F)F)cc(-c3cc(Br)cs3)nc2c1Br (stereo not drawn)	62*	5	51	19	-4	-23
Cc1ccc(-c2[nH]c3ccccc3c2C(C[N+](=O)[O-])c2ccco2)cc1 (stereo not drawn)	70*	?	21	28	94*	8
C=CCNC(=O)C1CCN(c2ccc(S(=O)(=O)N3CCOCC3)cc2[N+](=O)[O-])CC1	-5	14	34	5	-2	-2
COc1ccc(OCc2nc3ccccc3n2C(C)C)cc1	16	2	-18	0	3	5
CCN(c1ccccc1)S(=O)(=O)c1ccc(Cl)c(C(=O)N(CC2CCCO2)C2CCS(=O)(=O)C2)c1 (stereo not drawn)	-64	-1	6	-58*	-4	3
COc1ccc(S(=O)(=O)N2CCOCC2)cc1NC(=O)CSc1nnc2c(n1)[nH]c1ccccc12	-2	12	30	6	-4	1
COc1ccc(C(=O)Nn2c(SCC(=O)NCc3ccccc3)nc3ccccc3c2=O)cc1	-68	43	17	-61*	-3	0

Compound activity (PubChem)
